Experimental data collected from several papers.
Protocols differ between the studies behind these lines.
Cell line: CCRF-CEM
Read-out: cell growth or viability

`COc1cccc(C(=O)c2cc3c(-c4ccccc4)c(OC)ccc3o2)c1` has an IC50 of 5.4 µM (72 h).
For `COc1ccc(OC)c(CCc2cc(C#N)c(N)s2)c1`, the IC50 was 0.035 µM (48 h).
`COc1ccc2oc(C(=O)c3ccccc3)cc2c1-c1ccccc1` gave an IC50 of > 50 µM (72 h).
`O=C1NCCc2[nH]c(-c3ccncc3)cc21` has an IC50 of 2.5 µM.
The IC50 of `CCOC(=O)c1cc(CCc2ccccc2OC)sc1N` is reported as 20 µM (48 h).
`COc1cccc2c1C(=O)c1c(O)c3c(c(O)c1C2=O)C[C@@](O)(C(=O)CO)C[C@@H]3O[C@H]1C[C@H](N)[C@H](O)[C@H](C)O1` has an IC50 of 0.01 µM (resazurin; 72 h).
With `CC[C@]1(O)C[C@H]2CN(CCc3c([nH]c4ccccc34)[C@@](C(=O)OC)(c3cc4c(cc3OC)N(C=O)[C@H]3[C@@](O)(C(=O)OC)[C@H](OC(C)=O)[C@]5(CC)C=CCN6CC[C@]43[C@@H]65)C2)C1` the IC50 was 0.0104 µM (fluorescence; 72 h).
The IC50 of `CCc1ccc(CCOc2ccc(CC3SC(=O)NC3=O)cc2)nc1` (stereo not shown) is reported as 17.9 µM (MTT; 48 h).
`COc1ccccc1CCc1cc(C#N)c(N)s1` has an IC50 of 6.8 µM (48 h).
`COc1ccccc1C(=O)c1cc2c(-c3ccccc3)c(OC)ccc2o1` has an IC50 of > 50 µM (72 h).
`O=C(CN1C(=O)SC(=Cc2ccccc2)C1=O)Nc1ccc(Cl)cc1C(F)(F)F` has an IC50 of 47.5 µM (MTT; 48 h).
With `COc1cccc(C(=O)c2cc3c(-c4ccccc4)c(O)ccc3o2)c1` the IC50 was 35 µM (72 h).
`COC(=O)c1cc(-c2cc(OC)ccc2OC)sc1N` gave an IC50 of 30 µM (48 h).
For `Cc1ccc(C=C2SC(=O)N(CC(=O)Nc3ccc(Cl)cc3C(F)(F)F)C2=O)cc1`, the IC50 was 31.8 µM (MTT; 48 h).
With `COC(=O)c1cc(CCc2cc(OC)ccc2OC)sc1N` the IC50 was 1.4 µM (48 h).
`O=C1C(=Cc2ccccc2)CN(C(=O)CC(=O)N2CC(=Cc3ccccc3)C(=O)C(=Cc3ccccc3)C2)CC1=Cc1ccccc1` gave an IC50 of 0.2 µM (72 h).
The IC50 of `COC(=O)c1c(N)sc(CCc2cc(OC)ccc2OC)c1C` is reported as 30 µM (48 h).
`O=C(CN1C(=O)SC(=Cc2ccc(F)cc2)C1=O)Nc1cccc(C(F)(F)F)c1` has an IC50 of 30.1 µM (MTT; 48 h).
With `O=C1C(=Cc2ccccc2)CN(C(=O)CCC(=O)N2CC(=Cc3ccccc3)C(=O)C(=Cc3ccccc3)C2)CC1=Cc1ccccc1` the IC50 was 1.21 µM (72 h).
`CCOC(=O)c1cc(CCc2cc(OC)ccc2OC)sc1N` has an IC50 of 0.4 µM (48 h).
For `COc1ccc(C(=O)c2cc3c(-c4ccccc4)c(OC)ccc3o2)cc1`, the IC50 was 1.5 µM (72 h).
`O=C1C(=Cc2ccccc2)CN(C(=O)C(=O)N2CC(=Cc3ccccc3)C(=O)C(=Cc3ccccc3)C2)CC1=Cc1ccccc1` has an IC50 of 0.75 µM (72 h).
